Assay results collected from several papers.
Protocols differ between the studies behind these lines.
Effect on: cell growth or viability

SMILES | cell line | technique | time | endpoint | result
COc1ccc2c(c1)[nH]c1c(C)nccc12 | PC-12 | MTT | 48 h | IC50 | 18000 nM
Cc1cc(N(CCOS(C)(=O)=O)CCOS(C)(=O)=O)ccc1C=O | A498 |  |  | IC50 | 0.0463 µg/mL
N.N.[Cl][Pt][Cl] | SW480 | MTT | 48 h | IC50 | 13400 nM
Cc1cc(N(CCO)CCO)ccc1C=O | A498 |  |  | IC50 | > 10 µg/mL
C[C@H]1CN(c2ccncc2NC(=O)c2ccc(F)c(-c3c(F)cccc3F)n2)C[C@@H](N)[C@@H]1O | MM1.S | thymidine uptake | 72 h | GI50 | 22 nM
CC1=C(O)C(=O)C=C2C1=CC=C1[C@@]2(C)CC[C@@]2(C)[C@@H]3C[C@](C)(C(=O)O)CC[C@]3(C)CC[C@]12C | MGC-803 | MTT | 48 h | IC50 | 350 nM
N.N.[Cl][Pt][Cl] | MGC-803 | MTT | 24 h | IC50 | 29500 nM
CC1=C(O)C(=O)C=C2C1=CC=C1[C@@]2(C)CC[C@@]2(C)[C@@H]3C[C@](C)(C(=O)OCCCn4cc(C=O)c5ccccc54)CC[C@]3(C)CC[C@]12C | MGC-803 | MTT | 48 h | IC50 | 340 nM
Cc1cccc(-n2ncc(Cl)c(Cl)c2=O)c1 | NCI-H2030 | resazurin | 96 h | IC50 | 270 nM
